The record followed here is ChEMBL document CHEMBL1123188, “5,5-Diaryl-2-thiohydantoins and 5,5-diaryl-N3-substituted-2-thiohydantoins as potential hypolipidemic agents” (1986).

What all share (format): functional
Assay [1] has as its system Rattus norvegicus. Put plainly: Compound was tested for hypolipidemic activity in male Sprague-Dawley rats by measuring change in body weight after administration of 100 mg dose per kg of diet. The procedure, abridged: (§1)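 Orotic acid liver-lipid model: groups of six male Sprague-Dawley rats unless noted. Test compound mixed into the orotic acid diet at the stated mg/kg diet. Diet and water ad libitum for 14 days, with growth and diet intake monitored. Impaired growth with normal intake was taken as toxicity. At sacrifice, liver homogenized in cold 0.63 M phosphate buffer, pH 7.4. Liver triglyceride and cholesterol reported as mg/g wet liver.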

Assay [2] concerns Rattus norvegicus. Put plainly: Compound was tested for hypolipidemic activity in male Sprague-Dawley rats by measuring amount of liver cholesterol after administration of 400 mg dose per kg of diet. The procedure, abridged: as §1
For assay [3], the system named is Rattus norvegicus. The assay is described as follows: Compound was tested for hypolipidemic activity in male Sprague-Dawley rats by measuring amount of liver triglyceride after administration of 200 mg dose per kg of diet. The method, boiled down: as §1
For assay [4], the system named is Rattus norvegicus. Put plainly: Compound was tested for hypolipidemic activity in male Sprague-Dawley rats by measuring amount of liver cholesterol after administration of 200 mg dose per kg of diet. The method, boiled down: as §1
Assay [5] has as its system Rattus norvegicus. The assay is described as follows: Compound was tested for hypolipidemic activity in male Sprague-Dawley rats by measuring change in body weight after administration of 400 mg dose per kg of diet. The method, boiled down:
as §1

Assay [6] relates to Rattus norvegicus. The assay is described as follows: Compound was tested for hypolipidemic activity in male Sprague-Dawley rats by measuring change in body weight after administration of 600 mg dose per kg of diet. The procedure, abridged:
as §1

Assay [7] is filed under the species Rattus norvegicus. The assay is described as follows: The concentration required to reduce liver cholesterol half-way from the average orotic acid level to the basal level. The method, boiled down:
(§2)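 Dose-response testing in the 14-day orotic acid diet model, six male Sprague-Dawley rats per group. Midpoint dose (mg/kg diet) read from dose-response curves as the dietary level that brings liver cholesterol or triglyceride half-way between the orotic-acid-fed control and a basal control given no orotic acid.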

The test system of assay [8] is Rattus norvegicus. The assay is described as follows: Compound was tested for hypolipidemic activity in male Sprague-Dawley rats by measuring amount of liver triglyceride after administration of 600 mg dose per kg of diet. The procedure, abridged: as §1
For assay [9], the species on record is Rattus norvegicus. Put plainly: The activity relative to DPTH in liver cholesterol. The procedure, abridged:
(§3)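 Relative activity is the midpoint dose from the orotic acid rat dose-response curves compared against DPTH, with DPTH set to 1.00. Calculated separately for liver cholesterol and for liver triglyceride.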

For assay [10], the system named is Rattus norvegicus. Put plainly: Compound was tested for hypolipidemic activity in male Sprague-Dawley rats by measuring amount of liver triglyceride after administration of 100 mg dose per kg of diet. The procedure, abridged:
as §1

Assay [11] is filed under the species Rattus norvegicus. Put plainly: The activity relative to DPTH in liver triglyceride. The method, boiled down:
as §3

In assay [12] the test system is Rattus norvegicus. Put plainly: Compound was tested for hypolipidemic activity in male Sprague-Dawley rats by measuring amount of liver cholesterol after administration of 600 mg dose per kg of diet. The procedure, abridged: as §1
Assay [13] concerns Rattus norvegicus. Put plainly: Compound was tested for hypolipidemic activity in male Sprague-Dawley rats by measuring change in body weight after administration of 200 mg dose per kg of diet. The procedure, abridged: as §1
Assay [14] is filed under the species Rattus norvegicus. The assay is described as follows: The concentration required to reduce liver triglyceride half-way from the average orotic acid level to the basal level. The procedure, abridged:
as §2

Assay [15] relates to Rattus norvegicus. Put plainly: Compound was tested for hypolipidemic activity in male Sprague-Dawley rats by measuring amount of liver triglyceride after administration of 400 mg dose per kg of diet. The procedure, abridged:
as §1

Assay [16] has as its system Rattus norvegicus. Put plainly: Compound was tested for hypolipidemic activity in male Sprague-Dawley rats by measuring amount of liver cholesterol after administration of 100 mg dose per kg of diet. The procedure, abridged:
as §1

The species entered for assay [17] is Rattus norvegicus. The assay is described as follows: The activity relative to DPTH. […] in liver cholesterol. The procedure, abridged:
as §3

The species named for assay [18] is Rattus norvegicus. Put plainly: The activity relative to DPTH. in liver triglyceride. The method, boiled down: as §3
Assay [19] deals with Rattus norvegicus. Put plainly: Compound was tested for hypolipidemic activity in male Sprague-Dawley rats by measuring amount of liver cholesterol after administration of 750 mg dose per kg of diet. The method, boiled down: as §1
The subject of assay [20] is Rattus norvegicus. Put plainly: Compound was tested for hypolipidemic activity in male Sprague-Dawley rats by measuring amount of liver triglyceride after administration of 750 mg dose per kg of diet. The procedure, abridged:
as §1

The subject of assay [21] is Rattus norvegicus. Put plainly: Compound was tested for hypolipidemic activity in male Sprague-Dawley rats by measuring change in body weight after administration of 750 mg dose per kg of diet. The method, boiled down: as §1
Assay [22] relates to Rattus norvegicus. The assay is described as follows: Compound was tested for hypolipidemic activity in male Sprague-Dawley rats by measuring amount of liver cholesterol after administration of 770 mg dose per kg of diet. The procedure, abridged: as §1
Assay [23] relates to Rattus norvegicus. The assay is described as follows: Compound was tested for hypolipidemic activity in male Sprague-Dawley rats by measuring amount of liver triglyceride after administration of 770 mg dose per kg of diet. The method, boiled down:
as §1

The test system of assay [24] is Rattus norvegicus. Put plainly: Compound was tested for hypolipidemic activity in male Sprague-Dawley rats by measuring change in body weight after administration of 770 mg dose per kg of diet. The procedure, abridged:
as §1

Assay [25] relates to Rattus norvegicus. Put plainly: Compound was tested for hypolipidemic activity in male Sprague-Dawley rats by measuring amount of liver triglyceride after administration of 729 mg dose per kg of diet. The procedure, abridged:
as §1

Assay [26] has as its system Rattus norvegicus. Put plainly: Compound was tested for hypolipidemic activity in male Sprague-Dawley rats by measuring amount of liver cholesterol after administration of 729 mg dose per kg of diet. The method, boiled down: as §1
Assay [27] concerns Rattus norvegicus. Put plainly: Compound was tested for hypolipidemic activity in male Sprague-Dawley rats by measuring change in body weight after administration of 729 mg dose per kg of diet. The procedure, abridged:
as §1

In assay [28] the test system is Rattus norvegicus. Put plainly: Compound was tested for hypolipidemic activity in male Sprague-Dawley rats by measuring amount of liver cholesterol after administration of 735 mg dose per kg of diet. The method, boiled down: as §1
Assay [29] concerns Rattus norvegicus. Put plainly: Compound was tested for hypolipidemic activity in male Sprague-Dawley rats by measuring change in body weight after administration of 735 mg dose per kg of diet. The procedure, abridged:
as §1

In assay [30] the test system is Rattus norvegicus. The assay is described as follows: Compound was tested for hypolipidemic activity in male Sprague-Dawley rats by measuring amount of liver triglyceride after administration of 735 mg dose per kg of diet. The method, boiled down: as §1
In assay [31] the test system is Rattus norvegicus. The assay is described as follows: Compound was tested for hypolipidemic activity in male Sprague-Dawley rats by measuring amount of liver triglyceride after administration of 635 mg dose per kg of diet. The method, boiled down: as §1
Assay [32] has as its system Rattus norvegicus. The assay is described as follows: Compound was tested for hypolipidemic activity in male Sprague-Dawley rats by measuring amount of liver cholesterol after administration of 635 mg dose per kg of diet. The method, boiled down: as §1
Assay [33] concerns Rattus norvegicus. Put plainly: Compound was tested for hypolipidemic activity in male Sprague-Dawley rats by measuring change in body weight after administration of 635 mg dose per kg of diet. The procedure, abridged: as §1

The structures appear in SMILES notation.

Turning to `O=C1NC(=S)NC1(c1ccccn1)c1ccccn1`, the Body weight change with Rattus norvegicus [1] is given as 180 g; in the assay with Rattus norvegicus [5], 203 g; with Rattus norvegicus [6], 132 g; with Rattus norvegicus [13], 181 g. Also, the Liver cholesterol in the assay with Rattus norvegicus [2] came out at 2.8 mg/g; in the assay with Rattus norvegicus [4] it was 10.3 mg/g; in the assay with Rattus norvegicus [12], 3 mg/g; in the assay with Rattus norvegicus [16], 17 mg/g. Moreover, the “Liver TG” value with Rattus norvegicus [3] was found to be 72 mg/g; in the assay on Rattus norvegicus [8], 16 mg/g; with Rattus norvegicus [10], 100 mg/g; in the assay on Rattus norvegicus [15] it was 28 mg/g. Further, the Midpoint dose in the assay listed under Rattus norvegicus [7] was 180 mg/kg; in the assay listed under Rattus norvegicus [14], 235 mg/kg. Moreover, the Relative activity in the assay listed under Rattus norvegicus [9] came to 1.33; in the assay listed under Rattus norvegicus [11] it was 0.43.

As to `CCCCN1C(=O)C(c2ccccc2)(c2ccccc2)NC1=S`, the Liver cholesterol with Rattus norvegicus [2] stood at 10.7 mg/g; in the assay with Rattus norvegicus [4] it was 17.8 mg/g; in the assay on Rattus norvegicus [12], 4.2 mg/g. Moreover, the “Liver TG” value in the assay with Rattus norvegicus [3] amounted to 97 mg/g; in the assay with Rattus norvegicus [8] it was 19 mg/g; in the assay on Rattus norvegicus [15], 70 mg/g. Also, the Cholesterol in the assay listed under Rattus norvegicus [17] worked out at 0.71; in the assay filed under Rattus norvegicus [7], 340 mg kg-1 diet. In addition, the Body weight change was 210 g with Rattus norvegicus [5], 134 g with Rattus norvegicus [6] and 185 g in the assay with Rattus norvegicus [13]. Further, the Midpoint dose in the assay filed under Rattus norvegicus [7] worked out at 340 mg/kg; in the assay listed under Rattus norvegicus [14], 450 mg/kg. Further, the TG in the assay filed under Rattus norvegicus [18] turned out to be 0.22; in the assay listed under Rattus norvegicus [14] it was 450 mg kg-1 diet. Further, the results for the Relative activity in the assay filed under Rattus norvegicus [9] and in the assay filed under Rattus norvegicus [11] were 0.71 and 0.22, respectively.

As for `O=C1NC(=S)NC1(c1ccc(Cl)cc1)c1ccc(Cl)cc1`, the Liver cholesterol in the assay on Rattus norvegicus [19] turned out to be 13.2 mg/g. The “Liver TG” value in the assay on Rattus norvegicus [20] was 82 mg/g. In the assay on Rattus norvegicus [21], this molecule displayed a Body weight change of 91 g.

In the assay on Rattus norvegicus [22], `O=C1N(c2ccccc2)C(=S)NC1(c1ccccc1)c1ccccc1` came in with a Liver cholesterol of 8.6 mg/g. Further, in the assay on Rattus norvegicus [23], the “Liver TG” value turned out to be 42 mg/g. In the assay on Rattus norvegicus [24], this molecule had a Body weight change of 91 g.

As to `CCCCN1C(=O)C(c2ccccn2)(c2ccccn2)NC1=S`, the “Liver TG” value in the assay on Rattus norvegicus [25] was 85 mg/g. Also, the Liver cholesterol in the assay on Rattus norvegicus [26] came out at 12.2 mg/g. This molecule came in with a Body weight change in the assay on Rattus norvegicus [27] of 140 g.

Turning to `COc1ccc(C2(c3ccc(OC)cc3)NC(=S)NC2=O)cc1`, in the assay on Rattus norvegicus [28], the Liver cholesterol was 21.6 mg/g. Besides, the Body weight change in the assay with Rattus norvegicus [29] came to 135 g. The “Liver TG” value with Rattus norvegicus [30] was determined as 82 mg/g.

With `COc1ccc(C2(c3ccccc3)NC(=S)NC2=O)cc1` (racemic), the “Liver TG” value in the assay on Rattus norvegicus [31] was 70 mg/g. The same molecule displayed a Liver cholesterol in the assay with Rattus norvegicus [32] of 23.1 mg/g. The Body weight change with Rattus norvegicus [33] is 144 g.

Take `O=C1NC(=S)NC1(c1ccccc1)c1ccc(O)cc1` (racemic): in the assay on Rattus norvegicus [31], the “Liver TG” value is 48 mg/g. In addition, the Liver cholesterol with Rattus norvegicus [32] is 9.1 mg/g. In the assay on Rattus norvegicus [33], this molecule returned a Body weight change of 130 g.

For `O=C1NC(=S)NC1(c1ccccc1)c1ccccc1` [THIOPHENYTOIN], in the assay with Rattus norvegicus [6], the Body weight change is on record as 136 g. For the same molecule, the Midpoint dose in the assay listed under Rattus norvegicus [7] was found to be 240 mg/kg; in the assay listed under Rattus norvegicus [14] it was 100 mg/kg. For the same molecule, in the assay on Rattus norvegicus [8], the “Liver TG” value worked out at 16 mg/g. Also, the Relative activity in the assay filed under Rattus norvegicus [9] and in the assay filed under Rattus norvegicus [11] was 1 in each case. The molecule also yielded a Liver cholesterol in the assay on Rattus norvegicus [12] of 3 mg/g.
